For 1 compound, Drug metabolism results are on record in ChEMBL document CHEMBL3526048, “In vitro metabolism of rivoglitazone, a novel peroxisome proliferator-activated receptor γ agonist, in rat, monkey, and human liver microsomes and freshly isolated hepatocytes” (Drug Metab Dispos, 2011).

The subject of data set [1] is Liver microsome. Description: Drug metabolism in human liver microsomes assessed as formation of 2-mercapto-3-(4-((6-methoxy-1-methyl-1H-benzo[d]imidazol-2-yl)methoxy)phenyl)propanamide at 20 uM after 2 hrs by radio-HPLC/LC-MS/MS analysis in presence of NADPH-generating system and NADPH-generating system/SAM. It is filed as ADME.
The subject of data set [2] is Liver microsome. Briefly: Drug metabolism in human liver microsomes assessed as formation of 3-(4-((6-methoxy-1-methyl-1H-benzo[d]imidazol-2-yl)methoxy)phenyl)-2-(methylthio)propanoic acid at 20 uM after 2 to 4 hrs by radio-HPLC/LC-MS/MS analysis in presence of NADPH-generating system/SAM and UDPGA/SAM. The data set is classed as ADME. (Liver microsomes are a subcellular fraction often used to study metabolism.)

The subject of data set [3] is Liver microsome. Briefly: Drug metabolism in Sprague-Dawley rat liver microsomes assessed as formation of 2-hydroxy-3-(4-((6-methoxy-1-methyl-1H-benzo[d]imidazol-2-yl)methoxy)phenyl)propanamide at 20 uM after 2 hrs by radio-HPLC/LC-MS/MS analysis in presence of NADPH-generating system and NADPH-generating system/SAM. It is filed as ADME.
Data set [4] is described as follows: Drug metabolism in rat hepatocytes assessed as formation of 3-(4-((6-methoxy-1-methyl-1H-benzo[d]imidazol-2-yl)methoxy)phenyl)-2-(methylthio)propanamide at 30 uM after 3 hrs by radio-HPLC/LC-MS/MS analysis in presence of NADPH-generating system/SAM. The data set is classed as ADME, cell-based, Hepatocyte.
Data set [5] in a line: Drug metabolism in human hepatocytes assessed as formation of 2-hydroxy-3-(4-((6-methoxy-1-methyl-1H-benzo[d]imidazol-2-yl)methoxy)phenyl)propanamide at 30 uM after 3 hrs by radio-HPLC/LC-MS/MS analysis in presence of NADPH-generating system and NADPH-generating system/SAM. It is filed as ADME, cell-based, Hepatocyte.
Data set [6] is described as follows: Drug metabolism in human hepatocytes assessed as formation of 5-(4-((6-hydroxy-1-methyl-1H-benzo[d]imidazol-2-yl)methoxy)benzyl)thiazolidine-2,4-dione at 30 uM after 3 hrs by radio-HPLC/LC-MS/MS analysis in presence of NADPH-generating system and NADPH-generating system/SAM. The data set is classed as ADME, cell-based, Hepatocyte.
Data set [7] relates to Liver microsome. Description: Drug metabolism in Sprague-Dawley rat liver microsomes assessed as formation of 2-amino-3-((1-carboxy-2-(4-((6-methoxy-1-methyl-1H-benzo[d]imidazol-2-yl)methoxy)phenyl)ethyl)disulfanyl)propanoic acid at 20 uM by radio-HPLC/LC-MS/MS analysis. The data set is classed as ADME.
Another data set addresses Cytochrome P450 2C9 (Homo sapiens, UniProt P11712). Description: Activity of human CYP2C9 expressed in microsomes isolated from baculovirus infected insect cell assessed as enzyme-mediated 2-amino-3-((1-carboxy-2-(4-((6-methoxy-1-methyl-1H-benzo[d]imidazol-2-yl)methoxy)phenyl)ethyl)disulfanyl)propanoic acid formation at 20 uM after 2 hrs by radio-HPLC/LC-MS/MS analysis. It is filed as ADME. In a few lines:
(§1)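 Baculovirus-insect-cell microsomes expressing the human CYP (1 mg/ml protein) were incubated with [14C]rivoglitazone (20 μM) in 50 mM potassium phosphate (pH 7.4) or 100 mM Tris-HCl (pH 7.5) with an NADPH-generating system (2 mM NADP+, 20 mM glucose 6-phosphate, 2 units/ml G6PDH, 10 mM MgCl2) for 2 h at 37°C. Insect-cell control supersomes served as the control. Reactions were stopped with acetonitrile, and the concentrated supernatants were analysed by radio-HPLC, LC-MS and LC-MS/MS.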

For data set [8], the target named is T1, UDP-glucuronosyltransferase 2B7 (Homo sapiens, UniProt P16662).
T1 sequence (P16662 whole entry): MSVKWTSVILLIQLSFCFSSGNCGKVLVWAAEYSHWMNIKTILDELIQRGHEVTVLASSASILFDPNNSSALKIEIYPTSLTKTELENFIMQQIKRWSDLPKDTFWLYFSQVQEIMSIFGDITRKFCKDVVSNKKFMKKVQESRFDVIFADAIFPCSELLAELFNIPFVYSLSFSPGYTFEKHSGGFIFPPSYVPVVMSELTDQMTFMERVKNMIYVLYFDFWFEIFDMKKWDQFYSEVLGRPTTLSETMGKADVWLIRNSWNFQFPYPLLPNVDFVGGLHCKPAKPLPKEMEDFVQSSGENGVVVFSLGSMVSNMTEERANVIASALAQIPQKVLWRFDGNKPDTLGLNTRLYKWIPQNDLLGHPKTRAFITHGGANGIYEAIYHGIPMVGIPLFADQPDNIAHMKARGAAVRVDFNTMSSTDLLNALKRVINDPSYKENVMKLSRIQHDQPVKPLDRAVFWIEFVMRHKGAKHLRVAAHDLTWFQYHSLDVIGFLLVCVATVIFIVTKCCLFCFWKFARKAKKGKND
Briefly: Activity of human UGT2B7 expressed in microsomes isolated from baculovirus infected insect cell assessed as enzyme-mediated 3-(4-((6-methoxy-1-methyl-1H-benzo[d]imidazol-2-yl)methoxy)phenyl)-2-(methylthio)propanamide formation at 20 uM after 4 hrs by radio-HPLC/LC-MS/MS analysis in presence of NADPH-generating system/SAM in presence of UDPGA and UDPGA/SAM. It is filed as ADME.

Data set [9] concerns the target T2, Cytochrome P450 3A5 (Homo sapiens, UniProt P20815). Briefly: Activity of human CYP3A5 expressed in microsomes isolated from baculovirus infected insect cell assessed as enzyme-mediated 2-amino-3-((1-carboxy-2-(4-((6-methoxy-1-methyl-1H-benzo[d]imidazol-2-yl)methoxy)phenyl)ethyl)disulfanyl)propanoic acid formation at 20 uM after 2 hrs by radio-HPLC/LC-MS/MS analysis. The data set is classed as ADME. In a few lines:
as §1

In data set [10] the target is T2, Cytochrome P450 3A5. Briefly: Activity of human CYP3A5 expressed in microsomes isolated from baculovirus infected insect cell assessed as enzyme-mediated 2-hydroxy-3-(4-((6-methoxy-1-methyl-1H-benzo[d]imidazol-2-yl)methoxy)phenyl)propanamide formation at 20 uM after 2 hrs by radio-HPLC/LC-MS/MS analysis in presence of NADPH-generating system and NADPH-generating system/SAM. It is filed as ADME. In a few lines:
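cDNA-expressed human CYP3A5 in baculovirus-insect-cell microsomes (1 mg/ml protein) was incubated with [¹⁴C]rivoglitazone (20 μM) in 50 mM potassium phosphate (pH 7.4) or 100 mM Tris-HCl (pH 7.5). NADPH-generating system: 2 mM NADP⁺, 20 mM glucose 6-phosphate, 2 units/ml G6PDH, 10 mM MgCl₂. Incubation ran 2 h at 37°C with shaking; insect-cell control supersomes served as control. Acetonitrile stop, supernatant concentrated, then radio-HPLC, LC-MS and LC-MS/MS.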

The structures appear in SMILES notation.

T2 sequence (P20815 whole entry): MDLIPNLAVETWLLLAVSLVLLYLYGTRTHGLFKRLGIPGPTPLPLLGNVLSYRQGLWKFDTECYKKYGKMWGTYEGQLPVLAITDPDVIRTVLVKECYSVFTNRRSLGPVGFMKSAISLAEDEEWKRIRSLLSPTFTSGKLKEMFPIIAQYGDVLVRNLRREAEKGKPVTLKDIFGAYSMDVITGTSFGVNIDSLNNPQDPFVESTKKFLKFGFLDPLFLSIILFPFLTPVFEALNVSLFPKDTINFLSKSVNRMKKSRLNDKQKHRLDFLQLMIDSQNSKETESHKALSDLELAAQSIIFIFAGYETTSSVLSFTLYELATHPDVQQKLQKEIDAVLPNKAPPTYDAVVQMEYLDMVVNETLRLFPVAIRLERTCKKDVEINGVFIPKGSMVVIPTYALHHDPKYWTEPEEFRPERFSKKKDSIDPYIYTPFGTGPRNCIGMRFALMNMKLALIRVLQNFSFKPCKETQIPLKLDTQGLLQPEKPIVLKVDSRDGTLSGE
Sequence of Cytochrome P450 2C9 (P11712 whole entry): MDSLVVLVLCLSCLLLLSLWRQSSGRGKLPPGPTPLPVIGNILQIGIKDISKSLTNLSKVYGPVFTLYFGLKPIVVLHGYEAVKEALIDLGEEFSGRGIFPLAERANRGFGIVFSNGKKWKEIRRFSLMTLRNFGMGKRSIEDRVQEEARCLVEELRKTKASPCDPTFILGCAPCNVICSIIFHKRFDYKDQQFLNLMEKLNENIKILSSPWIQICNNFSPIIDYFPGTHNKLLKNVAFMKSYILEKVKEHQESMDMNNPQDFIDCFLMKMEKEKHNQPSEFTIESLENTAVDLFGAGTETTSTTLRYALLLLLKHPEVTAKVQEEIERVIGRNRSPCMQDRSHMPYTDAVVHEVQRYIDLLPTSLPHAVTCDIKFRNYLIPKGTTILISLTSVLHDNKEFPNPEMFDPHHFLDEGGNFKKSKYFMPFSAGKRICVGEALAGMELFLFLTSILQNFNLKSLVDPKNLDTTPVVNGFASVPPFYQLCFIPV

Regarding `COc1ccc2nc(COc3ccc(C[14CH]4SC(=O)NC4=O)cc3)n(C)c2c1.Cl` (racemic), the Drug metabolism entry in the data set on Liver microsome [1] is “metabolite_detected”; with Liver microsome [2] it was “metabolite_detected”; in the data set with Liver microsome [3], “metabolite_detected”; in [4] it was “metabolite_detected”; in data set [5] it was “metabolite_not_detected”; in data set [6], “metabolite_detected”. Further, the Drug metabolism entry is “metabolite_not_detected” in the data set with Liver microsome [7]; “metabolite_not_detected” at Cytochrome P450 2C9; “metabolite_not_detected” in [8]; “metabolite_not_detected” on Cytochrome P450 3A5 [9]; “metabolite_detected” on Cytochrome P450 3A5 [10].
